From ChEMBL document CHEMBL1123591, “Synthetic analogues of tetrahydrobiopterin with cofactor activity for aromatic amino acid hydroxylases” (1987)

Tests used:
[1] = test system: dihydropteridine reductase; experiment: Tested in isolated enzyme assay for its cofactor activity against dihydropteridine reductase expressed as Michaelis-Menten constant
[2] = target: T1, Tryptophan 5-hydroxylase 1 (Rattus norvegicus) (UniProt P09810); experiment: Tested in isolated enzyme assay for its cofactor activity against tryptophan hydroxylase (isolated from rat brain stem) expressed as relative velocity
T1 sequence (whole entry): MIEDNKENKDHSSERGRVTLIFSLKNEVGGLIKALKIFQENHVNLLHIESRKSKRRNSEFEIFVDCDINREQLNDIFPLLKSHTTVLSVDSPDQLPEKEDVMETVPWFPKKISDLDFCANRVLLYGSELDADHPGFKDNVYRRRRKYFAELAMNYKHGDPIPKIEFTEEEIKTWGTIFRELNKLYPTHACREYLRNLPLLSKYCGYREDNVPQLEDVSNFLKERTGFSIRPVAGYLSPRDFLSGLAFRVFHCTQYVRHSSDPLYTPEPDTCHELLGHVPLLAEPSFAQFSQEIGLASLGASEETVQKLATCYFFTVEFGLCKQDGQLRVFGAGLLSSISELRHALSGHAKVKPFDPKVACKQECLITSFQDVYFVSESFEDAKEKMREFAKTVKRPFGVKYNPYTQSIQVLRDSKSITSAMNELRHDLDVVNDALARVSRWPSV
In short: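 The tryptophan hydroxylase source was a desalted 40000g supernatant of rat brain stem, with velocities expressed relative to tetrahydrobiopterin.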

[3] = target: T2, Phenylalanine-4-hydroxylase (Rattus norvegicus) (UniProt P04176); experiment: Tested in isolated enzyme assay for its cofactor activity against phenylalanine hydroxylase (iisolated from rat liver) expressed as relative velocity
T2 sequence (whole entry): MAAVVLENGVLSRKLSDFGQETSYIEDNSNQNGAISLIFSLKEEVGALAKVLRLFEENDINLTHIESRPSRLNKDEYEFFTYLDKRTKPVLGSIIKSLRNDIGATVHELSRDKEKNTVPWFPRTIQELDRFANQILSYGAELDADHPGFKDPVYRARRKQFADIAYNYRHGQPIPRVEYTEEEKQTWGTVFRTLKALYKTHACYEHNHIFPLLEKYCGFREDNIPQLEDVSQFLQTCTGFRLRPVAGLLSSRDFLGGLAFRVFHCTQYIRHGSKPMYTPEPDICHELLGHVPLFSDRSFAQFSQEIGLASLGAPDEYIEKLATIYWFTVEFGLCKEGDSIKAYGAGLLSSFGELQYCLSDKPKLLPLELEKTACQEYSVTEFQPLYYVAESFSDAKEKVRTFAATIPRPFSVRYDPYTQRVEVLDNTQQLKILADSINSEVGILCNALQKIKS
In short: (§1)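 Phenylalanine hydroxylase was isolated from rat liver and purified on phenyl-Sepharose. Tyrosine formed was quantified by liquid chromatography with fluorescence detection, and velocities were expressed relative to tetrahydrobiopterin.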

[4] = target: T3, Tyrosine 3-monooxygenase (Bos taurus) (UniProt P17289); experiment: Cofactor activity in bovine adrenal medulla tyrosine hydroxylase assay as relative velocity
T3 sequence (whole entry): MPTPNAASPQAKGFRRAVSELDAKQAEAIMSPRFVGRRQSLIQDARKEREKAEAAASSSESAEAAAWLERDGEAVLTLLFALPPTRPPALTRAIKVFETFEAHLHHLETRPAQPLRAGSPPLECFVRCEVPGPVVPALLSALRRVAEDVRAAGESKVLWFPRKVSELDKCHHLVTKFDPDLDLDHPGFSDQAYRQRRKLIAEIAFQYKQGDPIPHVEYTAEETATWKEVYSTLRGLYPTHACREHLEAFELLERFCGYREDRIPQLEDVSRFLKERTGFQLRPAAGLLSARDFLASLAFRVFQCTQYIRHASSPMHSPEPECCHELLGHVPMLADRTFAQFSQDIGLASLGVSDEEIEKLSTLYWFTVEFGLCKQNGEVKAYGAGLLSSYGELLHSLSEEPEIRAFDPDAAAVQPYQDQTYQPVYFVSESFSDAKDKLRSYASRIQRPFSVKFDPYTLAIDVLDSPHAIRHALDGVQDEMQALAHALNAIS
In short: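 Tyrosine hydroxylase was purified from bovine adrenal medulla by partial trypsin digestion, giving a model of the high-affinity form, then ammonium sulfate fractionation. Activity was measured as release of ³H₂O from L-(3,5-³H)tyrosine, with velocities expressed relative to tetrahydrobiopterin.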

[5] = target: T2, Phenylalanine-4-hydroxylase (Rattus norvegicus); experiment: Tested in isolated enzyme assay for its cofactor activity against phenylalanine hydroxylase (isolated from rat liver) expressed as relative velocity
In short: as §1

[6] = test system: dihydropteridine reductase; experiment: Tested in isolated enzyme assay for its cofactor activity against dihydropteridine reductase expressed as Michaelis-Menten constant (calculated in the presence of platinum catalyst)

Compound | Relative velocity [2] [%] | Relative velocity [3] [%] | Relative velocity [4] [%] | Relative velocity [5] [%] | Km [1] [µM] | Km [6] [µM]
CC1CNc2nc(N)[nH]c(=O)c2N1 (configuration not stated) | 154 | 238 | 154 |  | 13 | 
CCCCOCC1CNc2nc(N)nc(O)c2N1 (configuration not stated) | 52 |  | 135 | 22 | 3 | 
CC(C)OCC1CNc2nc(N)nc(O)c2N1 (configuration not stated) | 44 |  | 137 | 15 | 4 | 
CC(C)COCC1CNc2nc(N)nc(O)c2N1 (configuration not stated) |  |  | 110 |  |  | 
CC(O)C(O)C1CNc2nc(N)nc(O)c2N1 (configuration not stated) | 100 | 100 | 100 |  | 2 | 
CC(C)(C)OCC1CNc2nc(N)nc(O)c2N1 (configuration not stated) |  |  | 130 | 4 | 5 | 
COCCOCC1CNc2nc(N)nc(O)c2N1 (configuration not stated) |  |  | 131 | 36 |  | 
CC1(C)CNc2nc(N)nc(O)c2N1 | 40 |  | 119 | 39 |  | 260

Second part, led by results:

Relative velocity [2] [%] | Relative velocity [3] [%] | Relative velocity [4] [%] | Relative velocity [5] [%] | Compound | Km [1] [µM] | Km [6] [µM]
85 | 155 | 154 |  | CCOCC1CNc2nc(N)nc(O)c2N1 (configuration not stated) | 6 | 
65 | 138 | 126 |  | COCC1CNc2nc(N)nc(O)c2N1 (configuration not stated) | 9 | 
 |  | 85 |  | CCCCCOCC1CNc2nc(N)nc(O)c2N1 (configuration not stated) |  | 
32 |  | 48 | 3 | CCCCCCCCOCC1CNc2nc(N)nc(O)c2N1 (configuration not stated) |  | 
54 |  | 92 | 32 | CCCOCC1CNc2nc(N)nc(O)c2N1 (configuration not stated) | 2 | 
